Measurements published in ChEMBL document CHEMBL1140302, “Pyrrolo[1,5]benzoxa(thia)zepines as a new class of potent apoptotic agents. Biological studies and identification of an intracellular location of their drug target” (J Med Chem, 2005).

What was measured:
[1] = test system: K562; test: Percent apoptotic activity of compound in chronic myelogenous leukemia K562 cells at 10 uM for 16 h; assay type: functional, Homo sapiens
Procedure, shortened: (§1)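 Seeded at 3 × 10⁵ cells/mL and given compound at 10 µM final from ethanol stock (vehicle 1% ethanol) for 16 h. Cytospin, RapiDiff staining, then ~300 cells counted by light microscopy (shrinkage, blebbing, nuclear condensation/fragmentation) for percent apoptosis.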

[2] = test system: HL-60; test: Percent apoptotic activity of compound in human acute myelocytic leukemia HL-60 cells at 10 uM for 16 h; assay type: functional; procedure, shortened: as §1
[3] = In vitro cytotoxic activity of compound against (MesSa) human uterine sarcoma cells by sulforhodamine B (SRB) assay; assay type: functional, cell-based
Procedure, shortened: (§2)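 Seeded at 1 × 10⁴ cells/well and grown 24 h at 37 °C; LoVo in Ham's F12, MesSa in McCoy's 5A, with 10% heat-inactivated FCS. Exposed 24 h to 10 decreasing concentrations (200–0.5 µM; dissolved in 10% DMSO in water; at least eight replicates each). Washed, 48 h recovery, TCA fixation, sulforhodamine B staining, OD 540 nm. IC50 (± SD) by sigmoidal curve fitting.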

[4] = test system: Mus musculus; test: Effect (30 mg/kg; i.p.) on hematology parameter of BALB/c mice as per the qdx8 schedule; assay type: functional
Procedure, shortened: (§3)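 Male Balb/c mice (5-6 weeks old, about 20 g), five per group, dosed ip once daily for 8 consecutive days at 30 mg/kg. Vehicle: Cremophor EL 1:1 with ethanol, then diluted 1:4 in PBS, 10 mL/kg. Vehicle-only control group. Body weight recorded. 24 h after the last dose, retro-orbital blood was taken under CO2 into heparin. RBC, WBC and PLT counted on a cell analyzer. ANOVA and Student's t test.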

[5] = test system: LoVo; test: In vitro cytotoxic activity of compound against (LoVo) human colon adenocarcinoma cells by sulforhodamine B (SRB) assay; assay type: functional, cell-based; procedure, shortened: as §2
[6] = test system: M109; test: In vitro cytotoxic activity of compound against (M109) mouse lung carcinoma cells by sulforhodamine B (SRB) assay; assay type: functional, cell-based
[7] = test system: HT-29; test: In vitro cytotoxic activity of compound against human colon adenocarcinoma (HT-29) cell line by sulforhodamine B (SRB) assay; assay type: functional, cell-based
[8] = test system: Mus musculus; test: Effect (30 mg/kg; i.p.) on body weight of BALB/c mice according to the qdx8 schedule; initial weight=21.02 grams; assay type: functional; procedure, shortened: as §3
[9] = test system: NCI-H460; test: In vitro cytotoxic activity of compound against human lung carcinoma (NCI-H460) cell lines by sulforhodamine B (SRB) assay; assay type: functional, cell-based
Procedure, shortened: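 NCI-H460 seeded at 3 × 10³ cells/well, 24 h at 37 °C, then 24 h drug exposure at 10 decreasing concentrations (200–0.5 µM; drug in 10% DMSO in water; at least eight replicates each). PBS washes, 48 h recovery, TCA fixation, sulforhodamine B staining, bound dye read at 540 nm. IC50 (± SD) from sigmoidal curve fitting.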

CCCCCC(=O)OC1=C(c2cccc3ccccc23)Oc2ccccc2[N+]2=C1CC=C2
Apoptotic Activity [1]: 0% | Apoptotic Activity [2]: 0%

CCN(CC)C(=O)OC1=C(c2cccc3ccccc23)Sc2ccccc2[N+]2=C1CC=C2
Apoptotic Activity [1]: 7% | Apoptotic Activity [2]: 12%

COc1ccc(C2=C(OC(=O)c3ccncc3)C3=[N+](C=CC3)c3ccccc3S2)cc1
Apoptotic Activity [1]: 32% | Apoptotic Activity [2]: 31%

CCOC(=O)c1ccc2c(c1)OC(c1cccc3ccccc13)=C(OC(=O)N(C)C)C1=[N+]2C=CC1
Apoptotic Activity [1]: 50% | Apoptotic Activity [2]: 49%

CC(=O)OC1=C(c2cccc3ccccc23)Oc2ccccc2[N+]2=C1CC=C2
Apoptotic Activity [1]: 43% | Apoptotic Activity [2]: 42%

CN(C)C(=O)OC1=C(c2cccc3ccccc23)Oc2cc(C(=O)O)ccc2-n2cccc21
Apoptotic Activity [1]: 0% | Apoptotic Activity [2]: 0%

CCCCC(=O)OC1=C(c2cccc3ccccc23)Oc2ccccc2[N+]2=C1CC=C2
Apoptotic Activity [1]: 0% | Apoptotic Activity [2]: 0%

CN(C)C(=O)OC1=C(c2ccc3ccccc3c2)Oc2ccccc2[N+]2=C1CC=C2
Apoptotic Activity [1]: 0% | Apoptotic Activity [2]: 0%

COc1ccc(C2=C(OC(=O)N(C)C)C3=[N+](C=CC3)c3ccccc3S2)cc1
Apoptotic Activity [1]: <10% | Apoptotic Activity [2]: <10%

CN(C)C(=O)OC1=C(c2cccc3ccccc23)Sc2ccccc2[N+]2=C1CC=C2
Apoptotic Activity [1]: 39% | Apoptotic Activity [2]: 40%

CC(=O)OC1=C(c2cccc3ccccc23)Sc2ccccc2[N+]2=C1CC=C2
Apoptotic Activity [1]: 41% | Apoptotic Activity [2]: 39%

O=C(OC1=C(c2cccc3ccccc23)Sc2ccccc2[N+]2=C1CC=C2)c1ccncc1
Apoptotic Activity [1]: 27% | Apoptotic Activity [2]: 55%

CN(C)C(=O)OC1=C(c2cccc3ccccc23)Oc2ccccc2[N+]2=C1CC=C2
Apoptotic Activity [1]: 48% | IC50 [3]: 7.1 µM | PLT [4]: 354 10E3/mm3 | RBC [4]: 9.45 10E6/mm3 | WBC [4]: 7.03 10^3/mm³ | IC50 [5]: 9.2 µM | IC50 [6]: 1.8 µM | Apoptotic Activity [2]: 44% | IC50 [7]: 1.9 µM | Weight [8]: 20.8 g | IC50 [9]: 1.7 µM

CC(=O)OC1=C(c2ccccc2)Oc2ccccc2[N+]2=C1CC=C2
Apoptotic Activity [1]: 0% | Apoptotic Activity [2]: 0%
